High-throughput results (PubChem BioAssay)
HCT116 PTEN-null = suppresses growth of cells with PTEN deletion; HCT116 PTEN-null viability, CellTiter-Glo, 60 h; hits give low values; viability, % at 10 µM; actives 1.2% (n = 140,000); AID 827;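 active = viability at or below a set limit, 4 SD under the median of all tested compounds, cut at about 3.7% in these data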;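 also: PTEN knockout HCT116 line with beta catenin targeted HCT116 as companion control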
bCat KO growth = beta-catenin-lacking colon tumor cell growth suppression | actives 1.5% (n = 140,000) | HCT116 beta-catenin knockout viability, CellTiter-Glo, 60 h; hits give low values | viability, % at 10 µM;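 active = viability at or under a set limit, the compound median less 4 SD, cut at about 6% in these data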
HUVEC inhibit = inhibitors of human endothelial cell proliferation; HUVEC proliferation, CellTiter-Glo luminescence, 72 h; hits give low values; AID 648; actives 1.1% (n = 86,000); viability, % at 10 µM (by protocol);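 active = viability at or below 30%; inactive = viability above 30%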
H69AR inhibit = growth inhibitors of human H69AR lung tumor cells. viability, % at 10 µM. actives 6% (n = 85,000). H69AR lung tumor viability, ATP luminescence, 72 h; hits give low values;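 active = viability at or below 40%; inactive = viability above 40%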;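 also: multidrug resistant small cell line overexpressing MRP-1 efflux transporter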
Lung fibro prol = blocks proliferation of human lung fibroblasts | LL 47 human lung fibroblast viability, ATP luminescence; hits give low values | viability, % at 10 µM | actives 1.1% (n = 85,000) | AID 719;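 active = viability at or below 50% in the single dose screen; inactive = viability above 50%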;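 also: compound exposure lasted 72 h before the ATP readout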
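Test system: LL 47 human lung fibroblasts / Quantity: 1,150 cells in each well / Medium: IMEM growth medium with 15% fetal bovine serum / Incubation: 72 h compound exposure at 37 °C after overnight plating / Detection: CellTiter-Glo luminescence measuring cellular ATP / Read-out: % viability versus median cells-only luminescence / Benchmarks: cell-only wells, no compound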
Numbers stand for hits. The sample as a whole holds a higher share of hits than the screen did.

Cc1ccc(OC(=O)C2c3ccccc3Oc3ccccc32)cc1C was read as HCT116 PTEN-null inactive and bCat KO growth inactive.
Screening O=C(NNc1nc2cc3c(cc2s1)OCO3)c1cccc(F)c1 returned HCT116 PTEN-null 0.2 and bCat KO growth 0.6.
`CCOC(=O)c1ccc(N=C2C(=S)N(c3ccc(C(=O)OCC)cc3)C(=N)N2/N=C/c2ccccc2)cc1` gave HCT116 PTEN-null inactive, bCat KO growth inactive, HUVEC inhibit inactive, H69AR inhibit 0.9 and Lung fibro prol inactive.
CCSC1(SCC)N=C(N)C2(C#N)C(c3ccc(OC)c(OC)c3OC)C12C#N (configuration not stated) was read as HCT116 PTEN-null inactive, bCat KO growth inactive, HUVEC inhibit inactive, H69AR inhibit 2.1 and Lung fibro prol inactive.
`COc1cc2c(cc1OC)C1(Nc3c-2c(Cc2ccccc2)nn3-c2ccccc2)C(=O)Nc2ccccc21` (configuration not stated) gave HCT116 PTEN-null inactive, bCat KO growth inactive, HUVEC inhibit inactive, H69AR inhibit 25.7 and Lung fibro prol inactive.
For CC1(C)Cc2c(c(-c3ccco3)nc3sc4c(NCCN5CCOCC5)ncnc4c23)CO1 the results were HCT116 PTEN-null 1.4 and bCat KO growth 1.6.
Screening COc1ccccc1N(C(=O)c1cncc(Br)c1)c1nc(-c2ccc(C)cc2)cs1 returned HCT116 PTEN-null inactive and bCat KO growth inactive.
`Cc1cn([C@H]2C[C@H](N=[N+]=[N-])[C@@H](CO)O2)c(=O)[nH]c1=O` gave HCT116 PTEN-null inactive, bCat KO growth inactive, HUVEC inhibit inactive, H69AR inhibit inactive and Lung fibro prol inactive.
For C=CCOc1c(Cl)cc(C2NC(=O)NC(C)=C2C(=O)OC)cc1Cl (configuration not stated) the results were HCT116 PTEN-null inactive, bCat KO growth inactive, HUVEC inhibit inactive, H69AR inhibit 32 and Lung fibro prol inactive.
For COC(=O)c1ccc2c(c1)C(C)(C)C(/C=C/c1ccc(O)cc1)=[N+]2C the results were HCT116 PTEN-null 1.7 and bCat KO growth 1.9.
Screening Cn1c[n+](C)cc1-c1ccc(/C(N)=N/O)cc1 returned HCT116 PTEN-null inactive and bCat KO growth inactive.
Screening CC(C)(C)NC(=O)CN(C(=O)Cn1nnc(-c2ccc(Cl)cc2)n1)C1CCN(Cc2ccccc2)CC1 returned HCT116 PTEN-null inactive, bCat KO growth 1.6, HUVEC inhibit inactive, H69AR inhibit inactive and Lung fibro prol inactive.
`COc1ccc(C2OC34CCCCC3C(C#N)(C#N)C2(C#N)C(=N)O4)cc1` (configuration not stated) gave HCT116 PTEN-null inactive, bCat KO growth inactive, HUVEC inhibit inactive, H69AR inhibit 34 and Lung fibro prol inactive.
For CCOc1ccc2nc(N3CCC(C(=O)N4CCN(c5ncccn5)CC4)CC3)sc2c1 the results were HUVEC inhibit inactive, H69AR inhibit 38 and Lung fibro prol inactive.
For CCN1/C(=C/c2ccc3ccccc3[n+]2CC)C=Cc2ccccc21 the results were HCT116 PTEN-null 1.5, bCat KO growth 1.8, HUVEC inhibit inactive, H69AR inhibit 2.2 and Lung fibro prol 18.
Screening O=C(CSc1cn(CCNC(=O)c2ccc3ccccc3c2)c2ccccc12)NCc1ccco1 returned HCT116 PTEN-null inactive, bCat KO growth inactive, HUVEC inhibit inactive, H69AR inhibit 9.6 and Lung fibro prol inactive.
For CCOC(=O)C1=C(C)NC(=S)N(C(C)=O)C1c1ccc(Cl)cc1 (configuration not stated) the results were HCT116 PTEN-null 0.9, bCat KO growth 1.1, HUVEC inhibit inactive, H69AR inhibit inactive and Lung fibro prol inactive.
For O=C1N(Nc2ccccc2)C(c2ccc(Br)cc2)C12CCCC2 (configuration not stated) the results were HCT116 PTEN-null inactive, bCat KO growth inactive, HUVEC inhibit inactive, H69AR inhibit inactive and Lung fibro prol inactive.
Screening CN(C)CCSc1nnc2[nH]c3ccccc3c2n1 returned HCT116 PTEN-null inactive and bCat KO growth inactive.
`Cc1ccc(S(=O)(=O)N(C)c2ccc(C(=O)N3CCN(Cc4ccc5c(c4)OCO5)CC3)cc2)cc1` gave HCT116 PTEN-null inactive, bCat KO growth inactive, HUVEC inhibit inactive, H69AR inhibit 24.7 and Lung fibro prol inactive.
COc1ccc(OC)c(/C=C/C(=O)c2ccc(Cl)cc2)c1 was read as HCT116 PTEN-null 3.1 and bCat KO growth 2.9.
Screening COC(=O)CSC1=C(C#N)C(c2ccccc2)CC(=O)N1 (configuration not stated) returned HCT116 PTEN-null inactive, bCat KO growth inactive, HUVEC inhibit inactive, H69AR inhibit inactive and Lung fibro prol inactive.
For Cn1c(CO)cnc1SCc1ccc(Cl)cc1 the results were HCT116 PTEN-null inactive and bCat KO growth inactive.
